In ChEMBL document CHEMBL5252514, “Conopeptide-Derived κ-Opioid Agonists (Conorphins): Potent, Selective, and Metabolic Stable Dynorphin A Mimetics with Antinociceptive Properties” (J Med Chem, 2016):
pKi: −log10 of the molar value. Where a SMILES comes first, the peptide text is derived from it.

How the values were obtained:
[1] = biological target: Kappa-type opioid receptor (Homo sapiens, UniProt P41145); test: Displacement of [3H]U69593 from human kappa opioid receptor expressed in CHO-K1 cells incubated for 1 hr by 1450 microbeta scintillation counter analysis; format: cell-based
Sequence of Kappa-type opioid receptor (P41145 whole entry): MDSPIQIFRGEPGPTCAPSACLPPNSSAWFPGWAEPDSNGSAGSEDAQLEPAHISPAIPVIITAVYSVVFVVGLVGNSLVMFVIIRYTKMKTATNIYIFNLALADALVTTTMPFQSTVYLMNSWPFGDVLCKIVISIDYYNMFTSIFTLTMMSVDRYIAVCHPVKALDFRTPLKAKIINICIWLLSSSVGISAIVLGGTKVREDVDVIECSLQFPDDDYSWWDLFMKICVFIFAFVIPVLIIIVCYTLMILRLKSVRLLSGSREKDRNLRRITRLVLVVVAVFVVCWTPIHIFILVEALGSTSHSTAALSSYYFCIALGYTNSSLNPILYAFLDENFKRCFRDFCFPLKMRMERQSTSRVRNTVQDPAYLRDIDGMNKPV
Method in brief: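 Membranes from transiently KOR-transfected CHO-K1 cells (~2 µg/well) used in SPA with 3H-U69,593 (1 nM). Competitor ranged 1 pM–10 µM in 50 mM Tris-HCl pH 7.4, 5 mM MgCl2, 0.1% BSA. Incubated 1 h at room temperature with shaking. Nonspecific binding defined with 10 µM dynorphin A. Sigmoidal dose-response fit; at least three independent experiments in triplicate.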

[2] = Metabolic stability in Wistar rat plasma assessed as half life by HPLC analysis; format: ADME, cell-free
Method in brief: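 Peptide at 1 mg/mL in sterile PBS pH 7.4 was mixed 1:1 with thawed, centrifuged Wistar rat plasma supernatant and incubated at 37°C in triplicate. Samples at 0, 1, 2, 3, 4, 6 and 24 h were quenched with acetonitrile and then 2% TFA/water, and analysed by HPLC with inline electrospray MS.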

Row | Structure (SMILES) | pKi [1] | half-life [2]
1 | CC[C@H](C)[C@H](NC(=O)[C@H](CCC(N)=O)NC(=O)[C@H](CCCNC(=N)N)NC(=O)[C@@H](N)CCCNC(=N)N)C(N)=O (H-RRQI-NH2) | 4.64 | 
2 | N=C(N)NCCC[C@@H](NC(=O)[C@@H](CCCNC(=N)N)NC(=O)[C@@H]1CCCN1C(=O)c1ccccc1)C(=O)N[C@@H](CCC(N)=O)C(=O)N[C@H](CN[C@H]1CSSC[C@@H](C(N)=O)NC1=O)CC1CCCCC1 | 6.87 | 16 h
